The subject of data set [1] is Staphylococcus aureus. Nature of the data set: Antibacterial activity against methicillin-susceptible Staphylococcus aureus ATCC 29213 incubated for 16 to 20 hrs by microdilution method. The data set is classed as functional. In general terms: In broth dilution the organism is exposed to a series of concentrations in liquid medium.
In data set [2] the test system is Mus musculus. The data set is described as follows: AUC (0 to last) in ICR mouse peritonitis model infected with methicillin resistant Staphylococcus aureus ATCC 27660 at 10 mg/kg, iv administered as single dose measured up to 8 hrs by UPLC analysis. It counts as ADME, organism-based. Also on record: dose 10 mg/kg, time 0 - last, route intravenous. Conditions: in vivo, 8 h. An outline of the steps:
(§1)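 Fast PK: female ICR mice (n = 2 per time point) given single tail-vein iv injection at 5, 10 or 20 mg/kg in 25% DMSO/65% propylene glycol/10% water (2.5, 5 or 10 mg/mL); terminal cardiac blood at 5 min, 40 min, 2, 4, 8 h; plasma analysed by UPLC with internal standard calibration.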

A further data set has as its system HepG2. Nature of the data set: Cytotoxicity against human HepG2 cells incubated for 16 hrs by XTT assay. It counts as cell-based. Conditions: HepG2, 16 h. The method in brief: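 HepG2 cells were tested with an XTT viability read-out, in triplicate. IC50 was obtained by nonlinear regression.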
(In general: Tetrazolium dyes change colour on reduction, which living cells bring about.)

Data set [3] in a line: Hemolytic activity against human RBC at 64 ug/ml relative to control. The data set is classed as ADME, cell-based, Erythrocyte. Conditions: erythrocyte. The method in brief:
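Hemolysis was measured at a fixed 64 μg/mL on a 10% red-cell suspension from heparinized human blood. Triton-X served as the positive control, and results are given as percent hemolysis.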

In data set [4] the test system is Staphylococcus aureus. The data set is described as follows: Antibacterial activity against mecA-positive multidrug resistant Staphylococcus aureus COL NRS100 incubated for 16 to 20 hrs by microdilution method. It counts as functional.
Data set [5] concerns Staphylococcus aureus. Nature of the data set: Antibacterial activity against mecA-positive multidrug resistant Staphylococcus aureus NRS119 incubated for 16 to 20 hrs by microdilution method. It counts as functional.
The test system of data set [6] is Staphylococcus aureus. Nature of the data set: Antibacterial activity against mecA-positive multidrug resistant Staphylococcus aureus NRS120 incubated for 16 to 20 hrs by microdilution method. The data set is classed as functional.
Data set [7] has as its system Staphylococcus aureus. The data set is described as follows: Antibacterial activity against vancomycin/methicillin-resistant Staphylococcus aureus VRS1 clinical isolate incubated for 16 to 20 hrs by microdilution method. It counts as functional.
The test system of data set [8] is Staphylococcus aureus. Nature of the data set: Antibacterial activity against vancomycin/methicillin-resistant Staphylococcus aureus VRS2 clinical isolate incubated for 16 to 20 hrs by microdilution method. It counts as functional.
Data set [9] concerns Staphylococcus epidermidis. The data set is described as follows: Antibacterial activity against Staphylococcus epidermidis ATCC 35547 incubated for 16 to 20 hrs by microdilution method. It counts as functional. The method in brief: (§2)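 CLSI broth microdilution. 2-fold serial dilutions were made in cation-adjusted Mueller–Hinton broth, with 5% lysed horse blood added for Streptococcus strains, in triplicate. Inoculum 5×10^5 CFU/mL. Plates incubated 36 °C for 16–20 h. MIC taken as the lowest concentration visibly inhibiting growth.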

For data set [10], the system named is Staphylococcus haemolyticus. The data set is described as follows: Antibacterial activity against Staphylococcus haemolyticus ATCC 29970 incubated for 16 to 20 hrs by microdilution method. The data set is classed as functional.
A further data set has as its system Streptococcus oralis. The data set is described as follows: Antibacterial activity against Streptococcus oralis ATCC 9811 incubated for 16 to 20 hrs by microdilution method. The data set is classed as functional. The method in brief:
as §2

In a further data set the test system is Streptococcus pyogenes. The data set is described as follows: Antibacterial activity against Streptococcus pyogenes ATCC 49399 incubated for 16 to 20 hrs by microdilution method. It counts as functional. The method in brief:
as §2

For a further data set, the system named is Bacillus cereus. The data set is described as follows: Antibacterial activity against Bacillus cereus ATCC 13061 incubated for 16 to 20 hrs by microdilution method. It counts as functional. An outline of the steps:
as §2

Another data set deals with Bacillus licheniformis. Nature of the data set: Antibacterial activity against Bacillus licheniformis ATCC 12759 incubated for 16 to 20 hrs by microdilution method. The data set is classed as functional. An outline of the steps:
as §2

Data set [11] concerns Enterococcus faecalis. The data set is described as follows: Antibacterial activity against methicillin-susceptible Enterococcus faecalis ATCC 29212 incubated for 16 to 20 hrs by microdilution method. It counts as functional. An outline of the steps:
as §2

Data set [12] has as its system Enterococcus faecalis. Nature of the data set: Antibacterial activity against vancomycin-resistant Enterococcus faecalis 99 clinical isolate incubated for 16 to 20 hrs by microdilution method. It counts as functional.
In a further data set the test system is Enterococcus faecium. The data set is described as follows: Antibacterial activity against Enterococcus faecium NCTC 7171 incubated for 16 to 20 hrs by microdilution method. The data set is classed as functional. The method in brief: as §2
The subject of a further data set is Klebsiella pneumoniae. Nature of the data set: Antibacterial activity against Klebsiella pneumoniae ATCC 700603 incubated for 16 to 20 hrs by microdilution method. The data set is classed as functional. An outline of the steps:
as §2

In another data set the test system is Acinetobacter baumannii. Nature of the data set: Antibacterial activity against Acinetobacter baumannii ATCC 17961 incubated for 16 to 20 hrs by microdilution method. It counts as functional. The method in brief:
as §2

Another data set concerns Pseudomonas aeruginosa. Nature of the data set: Antibacterial activity against Pseudomonas aeruginosa […] incubated for 16 to 20 hrs by microdilution method. It counts as functional. An outline of the steps: as §2
The next data set deals with Escherichia coli. The data set is described as follows: Antibacterial activity against Escherichia coli ATCC 25922 incubated for 16 to 20 hrs by microdilution method. It counts as functional. The method in brief:
as §2

The subject of a further data set is Klebsiella aerogenes. The data set is described as follows: Antibacterial activity against Enterobacter aerogenes ATCC 35029 incubated for 16 to 20 hrs by microdilution method. It counts as functional. The method in brief:
as §2

Data set [13] has as its system Mus musculus. The data set is described as follows: AUC (0 to last) in ICR mouse peritonitis model infected with methicillin resistant Staphylococcus aureus ATCC 27660 at 20 mg/kg, iv administered as single dose measured up to 8 hrs by UPLC analysis. The data set is classed as ADME, organism-based. Also on record: dose 20 mg/kg, time 0 - last, route intravenous. Conditions: in vivo. The method in brief:
as §1

In data set [14] the test system is Staphylococcus aureus. The data set is described as follows: Antibacterial activity against mecA-positive methicillin/oxacillin/tetracycline-resistant Staphylococcus aureus ATCC 27660 incubated for 16 to 20 hrs by microdilution method. It counts as functional.
The subject of data set [15] is Staphylococcus aureus. The data set is described as follows: Antibacterial activity against Staphylococcus aureus COL expressing pbpA antisense plasmid assessed as increase in zone of inhibition after 18 to 20 hrs in presence of xylose. It counts as functional, organism-based. The method in brief: (§3)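 MRSA COL strains carrying pbpA, pbp2, mecA or pbp3 under antisense control were grown overnight on agar with 34 μg/mL chloramphenicol. Molten chloramphenicol agar with 0 or 50 mM xylose was seeded at 1×10^7 CFU/mL and set. Compound (10 μL) was spotted on the agar, and plates were incubated 36 °C for 18–20 h. Susceptibility with and without xylose induction was compared.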

Data set [16] relates to Staphylococcus aureus. Nature of the data set: Antibacterial activity against Staphylococcus aureus COL expressing pbp2a antisense plasmid assessed as increase in zone of inhibition after 18 to 20 hrs in presence of xylose. The data set is classed as functional, organism-based. An outline of the steps:
as §3

In data set [17] the test system is Staphylococcus aureus. Nature of the data set: Antibacterial activity against Staphylococcus aureus COL expressing pbp2 antisense plasmid assessed as increase in zone of inhibition after 18 to 20 hrs in presence of xylose. The data set is classed as functional, organism-based. The method in brief: as §3
The test system of data set [18] is Staphylococcus aureus. The data set is described as follows: Antibacterial activity against Staphylococcus aureus COL expressing pbp3 antisense plasmid assessed as increase in zone of inhibition after 18 to 20 hrs in presence of xylose. It counts as functional, organism-based. An outline of the steps:
as §3

Data set [19] deals with Mus musculus. Nature of the data set: AUC (0 to last) in ICR mouse peritonitis model infected with methicillin resistant Staphylococcus aureus ATCC 27660 at 5 mg/kg, iv administered as single dose measured up to 8 hrs by UPLC analysis. Further details: dose 5 mg/kg, route intravenous, time 0 - last. It counts as ADME, organism-based. Conditions: in vivo. The method in brief: as §1

The nature of data set [20]: Ratio of IC50 for human HepG2 cells to MIC for methicillin-susceptible Staphylococcus aureus ATCC 29213. The method in brief: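 HepG2 XTT cytotoxicity in triplicate, IC50 by nonlinear regression, divided by broth-microdilution MIC for ATCC 29213.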
Data set [21] is described as follows: Ratio of hemolytic concentration for human RBC to MIC for methicillin-susceptible Staphylococcus aureus ATCC 29213.

Converted amounts (≈) assume the structure as drawn. The source made the active and inactive calls. The rule behind the calls is not given here. Bounds are passed on as bounds.

The values below come from ChEMBL document CHEMBL3817745, “Structure-Activity Relationship for the 4(3H)-Quinazolinone Antibacterials” (J Med Chem, 2016).

In the case of `N#Cc1ccc(/C=C/c2nc3ccccc3c(=O)n2-c2cccc(N)c2)cc1`, the MIC (in general, the lowest concentration that inhibits growth of the organism) against Staphylococcus aureus [1] is 0.5 µg/mL (≈ 1.37 µM); in the data set on Staphylococcus aureus [4] it was 4 µg/mL (≈ 11 µM); in the data set with Staphylococcus aureus [5], 4 µg/mL (≈ 11 µM); in the data set with Staphylococcus aureus [6], 4 µg/mL (≈ 11 µM); against Staphylococcus aureus [7] it was 8 µg/mL (≈ 22 µM); against Staphylococcus aureus [8] it was 4 µg/mL (≈ 11 µM). The MIC was 0.125 µg/mL (≈ 0.343 µM) in data set [9]; 1 µg/mL (≈ 2.74 µM) in [10]; greater than 128 µg/mL against Streptococcus oralis; greater than 128 µg/mL with Streptococcus pyogenes; greater than 128 µg/mL against Bacillus cereus; greater than 128 µg/mL in the data set with Bacillus licheniformis. Moreover, the MIC against Enterococcus faecalis [11] is greater than 128 µg/mL; against Enterococcus faecalis [12], 16 µg/mL (≈ 43.9 µM); against Enterococcus faecium it was greater than 128 µg/mL; against Klebsiella pneumoniae, no less than 16 µg/mL; against Acinetobacter baumannii, no less than 16 µg/mL; against Pseudomonas aeruginosa, no less than 16 µg/mL. In addition, the MIC in the data set with Escherichia coli and in the data set on Klebsiella aerogenes was no less than 16 µg/mL each time. The AUClast in the data set on Mus musculus [2] is 204 µg·min/mL. For the same compound, it took 77.2 µg/mL (≈ 212 µM) to reach half-maximal inhibition in the data set on HepG2 (IC50). In addition, the Activity in [3] was found to be 3.3%.

As for `O=C(O)c1cccc(-n2c(/C=C/c3ccc(F)cc3)nc3ccccc3c2=O)c1`, the MIC against Staphylococcus aureus [1] is 1 µg/mL (≈ 2.59 µM); in the data set on Staphylococcus aureus [14] it was 2 µg/mL (≈ 5.18 µM); against Staphylococcus aureus [4], 8 µg/mL (≈ 20.7 µM); against Staphylococcus aureus [6], 8 µg/mL (≈ 20.7 µM); against Staphylococcus aureus [7] it was 8 µg/mL (≈ 20.7 µM); in the data set with Staphylococcus aureus [8], 1 µg/mL (≈ 2.59 µM). The MIC in data set [9] is 0.125 µg/mL (≈ 0.324 µM); in data set [10], 0.25 µg/mL (≈ 0.647 µM); against Streptococcus oralis, 128 µg/mL (≈ 331 µM); against Streptococcus pyogenes it was 128 µg/mL (≈ 331 µM); in the data set on Bacillus cereus, greater than 128 µg/mL; against Bacillus licheniformis, greater than 128 µg/mL. Moreover, the MIC in the data set on Enterococcus faecalis [11] was greater than 128 µg/mL; in the data set on Enterococcus faecalis [12], greater than 128 µg/mL; against Enterococcus faecium, greater than 128 µg/mL; against Klebsiella pneumoniae, no less than 16 µg/mL; against Acinetobacter baumannii, no less than 16 µg/mL; against Pseudomonas aeruginosa, no less than 16 µg/mL. Further, the minimum inhibitory concentration (MIC) against Escherichia coli and against Klebsiella aerogenes was no less than 16 µg/mL each time. Besides, the AUClast in the data set on Mus musculus [13] worked out at 2560 µg·min/mL. In addition, the IC50 (as a rule, the concentration needed to halve the response being measured) with HepG2 stood at 95.5 µg/mL (≈ 247 µM). In data set [3], this compound came in with an Activity of less than 1%.

With `CCO/N=C(\C(=O)N[C@@H]1C(=O)N2C(C(=O)[O-])=C(Sc3nc(-c4cc[n+](C)cc4)cs3)CS[C@H]12)c1nsc(NP(=O)(O)O)n1`, the result in the data set on Staphylococcus aureus [15], with Staphylococcus aureus [16], in the data set on Staphylococcus aureus [17] and in the data set on Staphylococcus aureus [18] was Active.

As for `O=c1c2ccccc2nc(/C=C/c2ccc(F)cc2)n1-c1cccc(O)c1`, the MIC with Staphylococcus aureus [1] is 0.25 µg/mL (≈ 0.698 µM); in the data set with Enterococcus faecium, no less than 8 µg/mL; in the data set with Klebsiella pneumoniae, no less than 16 µg/mL; in the data set with Acinetobacter baumannii, no less than 16 µg/mL; with Pseudomonas aeruginosa, no less than 16 µg/mL; against Escherichia coli it was no less than 16 µg/mL. This compound came in with an MIC in the data set on Klebsiella aerogenes of no less than 16 µg/mL. Also, the AUClast in the data set with Mus musculus [19] was found to be 466 µg·min/mL. In addition, the IC50 in the data set with HepG2 came to 16.4 µg/mL (≈ 45.8 µM). This compound yielded an Activity in data set [3] of less than 1%. Further, the values for the Ratio in [20] and in [21] were greater than 30 and greater than 120, respectively.
